Source: ChEMBL document CHEMBL5136969, “A niclosamide-tobramycin hybrid adjuvant potentiates cefiderocol against P. aeruginosa” (2021)
In brackets after ≈: the same amount, converted by molar mass.

Tests used:
Format in all cases: functional
Staphylococcus aureus [1] = assay: Antibacterial activity against methicillin-resistant Staphylococcus aureus ATCC 33592 assessed as reduction in bacterial growth after 18 hrs by microbroth dilution method
How it was run: (§1)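 Broth microdilution per CLSI in Mueller-Hinton broth (MHB). Overnight cultures were adjusted to 0.5 McFarland in saline, diluted 1:50 in MHB, and added at about 5 × 10^5 CFU/mL final to equal volumes of 2-fold serial dilutions of agent. Incubation was 18 h at 37 °C. MIC was the lowest concentration with no visible turbidity, confirmed by absorbance at 590 nm.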

Enterococcus faecium = assay: Antibacterial activity against Enterococcus faecium ATCC 27270 assessed as reduction in bacterial growth after 18 hrs by microbroth dilution method
How it was run: (§2)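 CLSI microbroth dilution in MHB. Overnight cultures were adjusted to 0.5 McFarland in saline, diluted 1:50, and inoculated at about 5 × 10^5 CFU/mL. Agents were 2-fold serially diluted and incubated 18 h at 37 °C. MIC is the lowest concentration without visible turbidity, confirmed by absorbance at 590 nm. Medium with and without cells served as controls.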

Pseudomonas aeruginosa = assay: Antibacterial activity against Pseudomonas aeruginosa PAO1 assessed as reduction in bacterial growth after 18 hrs by microbroth dilution method
How it was run: (§3)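 CLSI broth microdilution. Overnight cultures were adjusted in saline to 0.5 McFarland, diluted 1:50 in Mueller-Hinton broth (MHB), and inoculated at about 5 × 10^5 CFU/mL. Agents were 2-fold serially diluted in MHB, mixed 1:1 with inoculum, and held at 37 °C for 18 h. MIC was the lowest concentration with no visible turbidity, confirmed at 590 nm.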

Staphylococcus aureus [2] = assay: Antibacterial activity against Staphylococcus aureus ATCC 29213 assessed as reduction in bacterial growth after 18 hrs by microbroth dilution method; how it was run: as §3
Escherichia coli = assay: Antibacterial activity against Escherichia coli ATCC 25922 assessed as reduction in bacterial growth after 18 hrs by microbroth dilution method; how it was run: as §2
Enterococcus faecalis = assay: Antibacterial activity against Enterococcus faecalis ATCC 29212 assessed as reduction in bacterial growth after 18 hrs by microbroth dilution method; how it was run: as §2
[3] = tested on: Staphylococcus epidermidis; assay: Antibacterial activity against methicillin-resistant Staphylococcus epidermidis 61589 assessed as reduction in bacterial growth after 18 hrs by microbroth dilution method; how it was run: as §1
Acinetobacter baumannii = assay: Antibacterial activity against Acinetobacter baumannii ATCC 17978 assessed as reduction in bacterial growth after 18 hrs by microbroth dilution method; how it was run: as §2

SMILES | MIC (Staphylococcus aureus [1]) [µg/mL] | MIC (Enterococcus faecium) [µg/mL] | MIC (Pseudomonas aeruginosa) [µg/mL] | MIC (Staphylococcus aureus [2]) [µg/mL] | MIC (Escherichia coli) [µg/mL] | MIC (Enterococcus faecalis) [µg/mL] | MIC [3] [µg/mL] | MIC (Acinetobacter baumannii) [µg/mL]
O=C(Nc1ccc([N+](=O)[O-])cc1Cl)c1cc(Cl)ccc1O [NICLOSAMIDE] | 0.25 (≈ 0.764 µM) | 2 (≈ 6.11 µM) | > 128 | 1 (≈ 3.06 µM) | > 128 | 2 (≈ 6.11 µM) | 1 (≈ 3.06 µM) | > 128
NC[C@H]1O[C@H](O[C@H]2[C@H](O)[C@@H](O[C@H]3O[C@H](CO)[C@@H](O)[C@H](N)[C@H]3O)[C@H](N)C[C@@H]2N)[C@H](N)C[C@@H]1O [TOBRAMYCIN] | 2 (≈ 4.28 µM) | 16 (≈ 34.2 µM) | 0.5 (≈ 1.07 µM) | 0.5 (≈ 1.07 µM) | 2 (≈ 4.28 µM) | 8 (≈ 17.1 µM) | 8 (≈ 17.1 µM) | 0.5 (≈ 1.07 µM)
